Laboratory results taken from ChEMBL document CHEMBL3616436, “Synthesis, cytotoxicity and antimicrobial activity of thiourea derivatives incorporating 3-(trifluoromethyl)phenyl moiety” (Eur J Med Chem, 2015).
≈ marks a conversion by molar mass, not a printed value.

Legend:
[1] = tested on: Staphylococcus aureus; assay: Antimicrobial activity against hospital methicillin-resistant Staphylococcus aureus 57/05 after 18 hrs by twofold serial microdilution method; type: functional; conditions: 57/05, 18 h
In short: (§1)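 Twofold serial microdilution in Mueller-Hinton broth. Compound stock was made in DMSO and diluted in sterile water. Tested range was 0.125–512 µg/mL. Final inoculum was 10^5 CFU/mL. Plates were incubated 18 h at 35 °C. MIC is the lowest concentration preventing visible growth.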

[2] = tested on: Coxsackievirus B5; assay: Antiviral activity against Human coxsackievirus B5 ATCC VR-29 infected in African green monkey Vero 76 cells assessed as reduction of virus-plaque formation after 3 days by crystal violet staining; type: functional, organism-based; conditions: Enterovirus B, ATCC VR-29, Vero, 72 h
In short: (§2)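 Plaque reduction: Vero-76 at 2x10^5 cells/well grown to confluent monolayers, infected 2 h at 50–100 PFU/well; after removing unadsorbed virus, overlay of D-MEM, 1% inactivated FBS, 0.75% methylcellulose with or without serial compound dilutions; 3 days at 37°C, fixed and stained with crystal violet in 50% ethanol, plaques counted; EC50 by linear regression.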

[3] = tested on: Human alphaherpesvirus 1; assay: Antiviral activity against Human herpesvirus 1 KOS ATCC VR-1493 infected in African green monkey Vero 76 cells assessed as reduction of virus-plaque formation after 3 days by crystal violet staining; type: functional, organism-based; conditions: Human alphaherpesvirus 1, KOS ATCC VR1493, Vero, 72 h; in short: as §2
[4] = Cytotoxicity against BHK cells assessed as cell viability after 48 to 96 hrs by MTT assay; type: cell-based, Mesocricetus auratus; conditions: hamster
[5] = tested on: Staphylococcus epidermidis; assay: Antimicrobial activity against hospital methicillin-resistant Staphylococcus epidermidis 31/04 after 18 hrs by twofold serial microdilution method; type: functional; conditions: 31/04, 18 h; in short: as §1
[6] = tested on: Micrococcus luteus; assay: Antimicrobial activity against Micrococcus luteus ATCC 10240 at 400 ug after 18 hrs by disc-diffusion method; type: functional; conditions: ATCC 10240, 18 h, read-out: IZ
In short: (§3)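 Disc diffusion on Mueller-Hinton II agar per CLSI; 9 mm paper discs loaded with 400 µg compound from DMSO solution, dried, placed on agar; growth inhibition zone diameter read after 18 h at 35°C.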

[7] = tested on: Staphylococcus aureus; assay: Ratio of ciprofloxacin MIC to compound MIC for hospital methicillin-resistant Staphylococcus aureus 80/05 after 18 hrs by twofold serial microdilution method; type: functional
In short: (§4)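 Ratio of MICs for ciprofloxacin and test agent, each from twofold serial broth microdilution in Mueller-Hinton broth following CLSI guidelines. DMSO stock was diluted in sterile water to 0.125–512 µg/mL, with a final inoculum of 10^5 CFU/mL.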

[8] = tested on: Staphylococcus epidermidis; assay: Antimicrobial activity against hospital methicillin-resistant Staphylococcus epidermidis 62/04 after 18 hrs by twofold serial microdilution method; type: functional; conditions: 62/04, 18 h; in short: as §1
[9] = tested on: Mycobacterium tuberculosis; assay: Antimycobacterial activity against drug-sensitive Mycobacterium tuberculosis Spec. 192; type: functional
In short: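 Classical test-tube successive-dilution method in Youmans' modification of Proskauer and Beck liquid medium with 10% bovine serum. Inoculum came from 14-day cultures. DMSO stock was 10 mg/mL, diluted geometrically in medium. Tubes were incubated at 37 °C. Concentrations tested were 3.1, 6.2, 12.5, 25, 50 and 100 µg/ml. MIC is the minimum concentration inhibiting growth relative to compound-free tubes.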

[10] = tested on: Yellow fever virus; assay: Antiviral activity against Yellow fever virus 17D infected in BHK cells assessed as protection against virus-induced cytopathogenicity after 3 to 4 days by MTT assay; type: functional, cell-based
[11] = tested on: Staphylococcus epidermidis; assay: Ratio of ciprofloxacin MIC to compound MIC for hospital methicillin-resistant Staphylococcus epidermidis 23/04 after 18 hrs by twofold serial microdilution method; type: functional; in short: as §4
[12] = tested on: Human immunodeficiency virus 1; assay: Antiviral activity against HIV1 3B infected in human MT4 cells assessed as protection against virus-induced cytopathogenicity by MTT assay; type: functional, organism-based; conditions: Human immunodeficiency virus 1, 3B
[13] = tested on: Staphylococcus aureus; assay: Antimicrobial activity against Staphylococcus aureus ATCC 29213 at 400 ug after 18 hrs by disc-diffusion method; type: functional; conditions: ATCC 29213, 18 h, read-out: IZ; in short: as §3
[14] = tested on: Vaccinia virus; assay: Antiviral activity against Human Vaccinia virus ATCC VR-1549 infected in African green monkey Vero 76 cells assessed as reduction of virus-plaque formation after 3 days by crystal violet staining; type: functional, organism-based; conditions: Orthopoxvirus vaccinia, ATCC VR-1549, Vero, 72 h
[15] = tested on: Staphylococcus epidermidis; assay: Antimicrobial activity against Staphylococcus epidermidis ATCC 12228 after 18 hrs by twofold serial microdilution method; type: functional; conditions: ATCC 12228, 18 h
[16] = Cytotoxicity against African green monkey Vero 76 cells assessed as cell viability after 48 to 96 hrs by crystal violet staining; type: cell-based; conditions: chlorocebus sabaeus
[17] = tested on: Staphylococcus aureus; assay: Antimicrobial activity against Staphylococcus aureus ATCC 25923 at 400 ug after 18 hrs by disc-diffusion method; type: functional; conditions: ATCC 25923, 18 h, read-out: IZ; in short: as §3
[18] = tested on: Staphylococcus aureus; assay: Antimicrobial activity against Staphylococcus aureus ATCC 6538 after 18 hrs by twofold serial microdilution method; type: functional; conditions: ATCC 6538, 18 h
[19] = tested on: Staphylococcus epidermidis; assay: Antimicrobial activity against hospital methicillin-resistant Staphylococcus epidermidis 16/04 after 18 hrs by twofold serial microdilution method; type: functional; conditions: 16/04, 18 h; in short: as §1
[20] = tested on: Staphylococcus aureus; assay: Antimicrobial activity against hospital methicillin-resistant Staphylococcus aureus 522/11 after 18 hrs by twofold serial microdilution method; type: functional; conditions: 522/11, 18 h; in short: as §1
[21] = tested on: Staphylococcus epidermidis; assay: Ratio of ciprofloxacin MIC to compound MIC for hospital methicillin-resistant Staphylococcus epidermidis 151/04 after 18 hrs by twofold serial microdilution method; type: functional; in short: as §4
[22] = tested on: Staphylococcus aureus; assay: Antimicrobial activity against hospital methicillin-resistant Staphylococcus aureus 573/11 after 18 hrs by twofold serial microdilution method; type: functional; conditions: 573/11, 18 h; in short: as §1
[23] = tested on: Staphylococcus aureus; assay: Ratio of ciprofloxacin MIC to compound MIC for hospital methicillin-resistant Staphylococcus aureus 522/11 after 18 hrs by twofold serial microdilution method; type: functional; in short: as §4
[24] = tested on: Mammalian orthoreovirus 1; assay: Antiviral activity against Reovirus type-1 ATCC VR-214 infected in BHK cells assessed as protection against virus-induced cytopathogenicity after 3 to 4 days by MTT assay; type: functional, cell-based; conditions: Mammalian orthoreovirus 1, ATCC VR-214, BHK
In short: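 Cells seeded in 96-well plates (BHK 5x10^4, MDBK 3x10^4 cells/well), grown overnight to confluence, infected at m.o.i. 0.01 (BHK for Reo-1, MDBK for BVDV); serial compound dilutions in maintenance medium with 0.5% inactivated FBS added after 1 h; viability by MTT after 3–4 days at 37°C; EC50 for 50% protection by linear regression.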

[25] = tested on: Staphylococcus aureus; assay: Ratio of ciprofloxacin MIC to compound MIC for hospital methicillin-resistant Staphylococcus aureus 79/05 after 18 hrs by twofold serial microdilution method; type: functional; in short: as §4
[26] = tested on: Enterococcus faecalis; assay: Antimicrobial activity against Enterococcus faecalis ATCC 29212 at 400 ug after 18 hrs by disc-diffusion method; type: functional; conditions: ATCC 29212, 18 h, read-out: IZ; in short: as §3
[27] = tested on: Staphylococcus aureus; assay: Ratio of ciprofloxacin MIC to compound MIC for hospital methicillin-resistant Staphylococcus aureus 54/05 after 18 hrs by twofold serial microdilution method; type: functional; in short: as §4
[28] = tested on: Staphylococcus aureus; assay: Antimicrobial activity against hospital methicillin-resistant Staphylococcus aureus 54/05 after 18 hrs by twofold serial microdilution method; type: functional; conditions: 54/05, 18 h; in short: as §1
[29] = tested on: Staphylococcus aureus; assay: Ratio of ciprofloxacin MIC to compound MIC for hospital methicillin-resistant Staphylococcus aureus 57/05 after 18 hrs by twofold serial microdilution method; type: functional; in short: as §4

Structure (SMILES) | MIC [1] [mg/L] | EC50 [2] [µM] | EC50 [3] [µM] | MIC [5] [mg/L] | zone of inhibition at 400 µg/disc [6] [mm] | Ratio [7] | MIC [8] [mg/L] | MIC [9] [mg/L] | EC50 [10] [µM] | Ratio [11] | EC50 [12] [µM] | zone of inhibition at 400 µg/disc [13] [mm] | EC50 [14] [µM] | MIC [15] [mg/L] | zone of inhibition at 400 µg/disc [17] [mm] | MIC [18] [mg/L] | MIC [19] [mg/L] | MIC [20] [mg/L] | Ratio [21] | MIC [22] [mg/L] | also measured
Fc1ccc(NC(=S)Nc2cccc(C(F)(F)F)c2)cc1Cl | 1 (≈ 2.87 µM) | > 20 | > 20 | 1 (≈ 2.87 µM) | 30 | 128 | 0.5 (≈ 1.43 µM) | 50 (≈ 143 µM) | > 10 | 128 | > 8 | 30 | > 20 | 2 (≈ 5.73 µM) | 27 | 1 (≈ 2.87 µM) | 1 (≈ 2.87 µM) | 0.5 (≈ 1.43 µM) | 128 | 0.5 (≈ 1.43 µM) | CC50 [4]: 10 µM; CC50 [16]: 20 µM; Ratio [23]: 128; EC50 [24]: > 10 µM; Ratio [25]: 128; zone of inhibition at 400 µg/disc [26]: 20 mm; Ratio [27]: 128; MIC [28]: 1 mg/L (≈ 2.87 µM); Ratio [29]: 128
FC(F)(F)c1cccc(NC(S)=Nc2ccc(Cl)c(Cl)c2)c1 | 2 (≈ 5.48 µM) | > 16 | > 16 | 1 (≈ 2.74 µM) | 16 | 128 | 1 (≈ 2.74 µM) | 100 (≈ 274 µM) | > 9.5 | 128 | > 9 | 15 | > 16 | 2 (≈ 5.48 µM) | 14 | 0.5 (≈ 1.37 µM) | 2 (≈ 5.48 µM) | 1 (≈ 2.74 µM) | 128 | 1 (≈ 2.74 µM) | Ratio [23]: 128; EC50 [24]: > 9.5 µM; Ratio [25]: 128; zone of inhibition at 400 µg/disc [26]: 12 mm; Ratio [27]: 128; MIC [28]: 2 mg/L (≈ 5.48 µM); Ratio [29]: 128
Fc1cccc(NC(=S)Nc2cccc(C(F)(F)F)c2)c1 | 4 (≈ 12.7 µM) | > 20 | > 20 | 8 (≈ 25.5 µM) | 21 | 128 | 8 (≈ 25.5 µM) | > 100 | > 9.4 | 128 | > 20 | 21 | > 20 | 8 (≈ 25.5 µM) | 22 | 4 (≈ 12.7 µM) | 8 (≈ 25.5 µM) | 8 (≈ 25.5 µM) | 128 | 8 (≈ 25.5 µM) | CC50 [4]: 9.4 µM; CC50 [16]: 20 µM; Ratio [23]: 128; EC50 [24]: > 9.4 µM; Ratio [25]: 128; zone of inhibition at 400 µg/disc [26]: 14 mm; Ratio [27]: 128; MIC [28]: 8 mg/L (≈ 25.5 µM); Ratio [29]: 128
